Assay results as given in ChEMBL document CHEMBL3612059, “Synthesis of 1,2-benzisoxazole tethered 1,2,3-triazoles that exhibit anticancer activity in acute myeloid leukemia cell lines by inhibiting histone deacetylases, and inducing p21 and tubulin acetylation” (Bioorg Med Chem, 2015).
Active and inactive are the calls of the source. The calls are words filed in the database; no cut-off is given here.

Key:
[1] = test system: MV4-11; test: Induction of apoptosis in human MV4-11 cells assessed as late apoptotic cells at 2.5 uM after 72 hrs by Annexin V-FITC/propidium iodide staining-based flow cytometric analysis (reference value: 2%); format: functional
How it was run: (§1)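 100,000 cells per well treated with 2.5, 5.0 or 10 μM for 72 h. Washed in ice-cold Ca/Mg-free PBS, resuspended in 100 μl binding buffer, stained with 5 μl PI plus 3 μl annexin V-FITC for 15 min in the dark, then read immediately by flow cytometry. Quadrants scored as live, early apoptotic, late apoptotic and necrotic.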

[2] = test system: MOLM-14; test: Induction of apoptosis in human MOLM14 cells assessed as late apoptotic cells at 2.5 uM after 72 hrs by Annexin V-FITC/propidium iodide staining-based flow cytometric analysis (reference value: 2%); format: functional; how it was run: as §1
[3] = test system: MV4-11; test: Induction of apoptosis in human MV4-11 cells assessed as early apoptotic cells at 10 uM after 72 hrs by Annexin V-FITC/propidium iodide staining-based flow cytometric analysis (reference value: 7%); format: functional; how it was run: as §1
[4] = test system: MV4-11; test: Cytotoxicity against human MV4-11 cells assessed as cell viability measured at 96 hrs by MTT assay; format: functional, cell-based; settings: MV4-11, 96 h
How it was run: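 AML cells kept in RPMI with 10 % FBS and 1 % penicillin-streptomycin at 37 °C, 5 % CO₂, mycoplasma-screened. Seeded at 8,000 cells/well across a range of concentrations and read at several times up to 96 h. MTT added to 0.5 mg/ml final for 3 h at 37 °C, formazan dissolved in SDS-HCl, absorbance read at 570 nm. IC50 taken from the dose-response curves.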

[5] = test system: MOLM-14; test: Induction of apoptosis in human MOLM14 cells assessed as early apoptotic cells at 2.5 uM after 72 hrs by Annexin V-FITC/propidium iodide staining-based flow cytometric analysis (reference value: 7%); format: functional; how it was run: as §1
[6] = test system: MV4-11; test: Cell cycle arrest in human MV4-11 cells assessed as accumulation at G2/M phase after 72 hrs by propidium iodide staining-based flow cytometric analysis; format: functional
How it was run: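 Cells in RPMI with 10 % FBS at 37 °C, 5 % CO₂; treated up to 72 h, washed in cold PBS, fixed in -20 °C-precooled 70 % ethanol at 4 °C. Stained with 50 µg/ml PI, 1 % Triton X-100 and 20 µg/ml RNase A in PBS, 30 min, 37 °C, dark. Cell-cycle phases read by flow cytometry; three independent experiments, mean ± SD.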

[7] = test system: MV4-11; test: Induction of apoptosis in human MV4-11 cells assessed as late apoptotic cells at 10 uM after 72 hrs by Annexin V-FITC/propidium iodide staining-based flow cytometric analysis (reference value: 2%); format: functional; how it was run: as §1
[8] = test system: MV4-11; test: Upregulation of p21 protein expression in human MV4-11 cells by Western blot analysis; format: functional, cell-based

c1ccc(Oc2ccc(-c3cn(-c4noc5ccccc45)nn3)cc2)cc1
Activity [1]: 15% | Activity [2]: 26% | Activity [3]: 20% | IC50 [4]: 2.5 µM | Activity [5]: 12% | Activity [6]: Active | Activity [7]: 26% | Activity [8]: Active
